In paper PMC12004261 (RSC Medicinal Chemistry, 2025):
Entries after “also recorded” stand apart in the source; their conditions may differ.

Key:
synthetic α-Syn fibrils = synthetic α-Syn fibrils (Homo sapiens, UniProt P37840); assay: Saturation binding assay of [^3H]M503-1619 in α-Syn fibrils
[1] = target: PD brain tissue homogenates (Homo sapiens, UniProt P37840); assay: Saturation binding assay of [^3H]M503-1619 in PD brain tissue homogenates
Procedure, shortened: (§1)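 Frozen brain homogenate in pH 7.0 PBS, diluted to a final 100 μg tissue per mL. Contained ~1 nM tritiated test compound plus 0.2–1000 nM unlabelled compound and 0.25% DMSO (final). Incubated 60 min at room temperature, GF/B filtration, three PBS washes, scintillation counting after standing overnight. Nondisplaceable binding set with ~1 μM unlabelled compound; bound corrected for diluted specific activity. KD from Scatchard slope, Bmax from x-intercept; at least triplicate.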

[2] = target: AD brain tissue homogenates; assay: Saturation binding assay of [^3H]M503-1619 in AD brain tissue homogenates; parameters: species or system human; conditions: AD tissue (n = 4), mean ± SD
Procedure, shortened: as §1

[3] = target: PSP brain tissue homogenates (Homo sapiens, UniProt P10636); assay: Saturation binding assay of [^3H]M503-1619 in PSP brain tissue homogenates
Procedure, shortened: as §1

[4] = target: CBD brain tissue homogenates (Homo sapiens, UniProt P10636); assay: Saturation binding assay of [^3H]M503-1619 in CBD brain tissue homogenates
Procedure, shortened: as §1

[5] = target: α-Syn (Lewy bodies in PD, GCIs in MSA) (Homo sapiens, UniProt P37840); assay: Nuclear emulsion; type: binding; conditions: 5 nM and 15 nM, listed as [^3H]M503-1619
Procedure, shortened: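 Fresh-frozen PD and MSA cryosections (16 μm) were quenched for lipofuscin with TrueBlack in 70% EtOH and immunostained for pS129 α-Syn. Sections were incubated with 5 or 15 nM tritiated test compound in 30 mM Tris–HCl pH 7.4 for 2 h at 37 °C, then given graded Tris/ethanol washes. Emulsion-dipped slides were exposed 4 days in the dark and developed. Silver grains were imaged by brightfield alongside fluorescence.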

[6] = Total-body PET imaging study; type: in vivo, rhesus macaque; conditions: rhesus monkey
Brain PET imaging study = type: in vivo, cynomolgus macaque; conditions: cynomolgus monkey
Procedure, shortened: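 Male cynomolgus macaque (8.5 kg), ketamine 10–20 mg kg−1 induction, kept on 40% N2O/60% O2 with 1.0–1.5% isoflurane. After a positioning scan and a 45 min transmission scan for attenuation, ~350 MBq of the 11C-labelled test compound was given by limb-vein catheter. Two-hour dynamic scan, filtered back projection with corrections, co-registration to a monkey MRI template, whole-brain VOI. SUV normalised to body weight and injected dose.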

[7] = Radiometabolite study of venous blood plasma; type: in vivo, rhesus monkey; conditions: 7.5 min post-injection
Procedure, shortened: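 Plasma from a 26-year-old male rhesus macaque was sampled during a PET scan after IV injection of 105 MBq of the 11C-labelled test compound. The animal was anaesthetised with ketamine/dexmedetomidine and maintained on isoflurane. Venous blood was spun 5 min at 3000g and the plasma deproteinised with acetonitrile 1:1. Reverse-phase C18 HPLC used 65% 0.1 M ammonium formate/35% acetonitrile at 1.2 mL min−1. An in-line radio-detector measured parent fraction by standard retention time.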

CBD brain tissue homogenates, sequence (P10636 561-708 limits assumed): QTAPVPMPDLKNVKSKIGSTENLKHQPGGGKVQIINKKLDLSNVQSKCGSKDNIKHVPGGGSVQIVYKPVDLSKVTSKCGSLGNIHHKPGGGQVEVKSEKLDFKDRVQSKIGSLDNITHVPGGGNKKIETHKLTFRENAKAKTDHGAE
PSP brain tissue homogenates, sequence (P10636 561-698 limits assumed): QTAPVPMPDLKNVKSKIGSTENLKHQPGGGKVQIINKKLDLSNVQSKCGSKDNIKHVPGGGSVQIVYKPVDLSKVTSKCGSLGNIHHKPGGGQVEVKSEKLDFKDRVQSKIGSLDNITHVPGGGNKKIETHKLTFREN

COc1ccc(NC(=O)c2cnc(N3CCN(c4ccccn4)CC3)nc2N)cc1 [M503-1619, 4-Amino-N-(4-methoxyphenyl)-2-(4-(pyridin-2-yl)piperazin-1-yl)pyrimidine-5-carboxamide]
Kd (synthetic α-Syn fibrils): 4.4 ± 1 nM | Bmax (synthetic α-Syn fibrils; α-Syn fibrils (n = 4)): 1156 ± 112 nM | Kd [1]: 2.5 ± 0.3 nM | Bmax ([1]; PD tissue (n = 4)): 59 ± 10 nM | Selectivity vs. tau ([1]; α-Syn vs. tau): 10–20 fold | Kd [2]: 37 ± 2 nM | Kd [3]: 55 ± 3 nM | Bmax ([3]; PSP tissue (n = 4)): 399 ± 24 nM | Kd [4]: 94 ± 13 nM | Bmax ([4]; CBD tissue (n = 3)): 540 ± 130 nM | High-resolution autoradiography: binding to GCIs ([5]; MSA brain tissue sections): not to GCIs present in MSA; also recorded: not on GCIs in MSA brain | High-resolution autoradiography: binding to Lewy bodies ([5]; PD brain tissue sections): target engagement of [^3H]M503-1619 to Lewy bodies in PD brain; also recorded: accumulation of silver grains on Lewy bodies in PD | Time of peak uptake of the whole brain [6]: 2 to 3 min | Whole brain peak to 60 min ratio [6]: 3.2 | Peak uptake of the whole brain, standardized uptake value (SUV) ([6]; whole brain): 2.5 | Time of peak uptake of the whole brain (Brain PET imaging study): 2 to 3 min | Whole brain peak to 60 min ratio (Brain PET imaging study): 3.2 | Peak uptake of the whole brain, standardized uptake value (SUV) (Brain PET imaging study; whole brain): 2.3 | Parent (%) [7]: 57%
